KCNK3 inh = human KCNK3 channel inhibition, primary screen | O14649 | CHO-KCNK3 thallium flux, FluxOR fluorescence; hits give low values | B-score at 10 µM | 340,000 compounds, 0.84% hits;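 active = B-score under library mean minus 4 SD, starting fluorescence ratio at most library mean plus 5 SD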;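 also: more negative B-score means stronger inhibition of thallium flux through KCNK3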
KCNQ1 inh = human KCNQ1 channel inhibition; P51787; CHO-K1 KCNQ1, FluxOR thallium flux fluorescence; hits give high values; AID 2642; B-score at 10 µM; 310,000 compounds, 1.3% hits;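 active = compounds whose thallium flux B-score, printed positive for inhibition, exceeds three library SD while starting fluorescence stays within three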;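 also: channel opened by potassium depolarization with thallium stimulus after 20 min compound exposure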
KCNQ1 pot = potentiates or activates the human KCNQ1 potassium channel | CHO-K1 KCNQ1, thallium flux FluxOR fluorescence; hits give high values | B-score at 10 µM | 310,000 compounds, 0.35% hits;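 active = fluorescence ratio B-score, a plate-corrected score, at least three library SD, with initial intensity B-score within 5 SD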
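Medium – assay buffer, equal DMSO in all wells · Material – CHO-K1 cell line with stable KCNQ1 potassium channel expression · Signal – kinetic FluxOR thallium fluorescence, 10-s 1-Hz baseline, 110-s post-stimulus read · Compound – single concentration per compound, DMSO matched to controls · Schedule – 37 °C overnight plating, 90-min dark dye load, 20-min compound pretreatment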
Kir21 block = Kir2.1 (mouse) channel inhibition | P35561 | HEK293-Kir2.1, FluxOR thallium flux fluorescence; hits give low values | B-score at 10 µM | 310,000 compounds, 0.85% hits | AID 1672;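 active = fluorescence ratio B-score at or below minus 3 SD of library scores, with starting-brightness B-score within 2 SD, cut at about -4.2 in these data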;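 also: channel flux triggered by added potassium and thallium sulfate stimulus; B-score of peak minus minimum fluorescence over baseline after thallium stimulus; more negative B-score means stronger Kir2.1 block with less thallium influx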
KCNK9 block = inhibitors of human KCNK9 two-pore domain potassium channel; Q9NPC2; HEK293 KCNK9, FluxOR thallium flux fluorescence; hits give low values; B-score at 10 µM; 310,000 compounds, 1.2% hits; AID 488922;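 active = ratio B-score over 3 SD below the library mean, with starting fluorescence within 5 SD of its mean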;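 also: negative B-score means less thallium flux so channel inhibition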
Target sequence (Q9NPC2 whole entry, looked up, the tested form may be a part): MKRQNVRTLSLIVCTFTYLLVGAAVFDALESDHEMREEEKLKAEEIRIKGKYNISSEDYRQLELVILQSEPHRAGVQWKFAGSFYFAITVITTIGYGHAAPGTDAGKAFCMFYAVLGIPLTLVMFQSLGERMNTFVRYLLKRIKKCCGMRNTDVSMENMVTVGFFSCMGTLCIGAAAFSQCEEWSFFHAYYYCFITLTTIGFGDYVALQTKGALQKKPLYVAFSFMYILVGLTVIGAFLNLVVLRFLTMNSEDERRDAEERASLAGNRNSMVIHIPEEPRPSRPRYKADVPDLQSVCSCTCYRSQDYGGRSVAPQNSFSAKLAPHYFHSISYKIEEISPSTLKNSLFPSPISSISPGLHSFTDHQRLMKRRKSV
hERG protect = shields human hERG channel from block by proarrhythmic agents; AID 1511; CHO-hERG, FluxOR thallium flux, dofetilide IC70 present; Q12809; 310,000 compounds, 0.51% hits; activation (rescue from dofetilide block), less the hit threshold, % at 10 µM;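 active = activation above the mean of controls blocked by dofetilide plus 5 SD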;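 also: thallium influx through hERG after potassium depolarization seen as dye fluorescence rise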
Starred values were filed as active, the others as inactive; i = inactive; nt = no result shown. In the library only some 3.7% were active in any assay of this set; here they are far more common.

SMILES	KCNK3 inh	KCNQ1 inh	KCNQ1 pot	Kir21 block	KCNK9 block	hERG protect
CC1=NN(c2ccccc2)C(=O)/C1=C\C=C1/N(C)c2ccccc2C1(C)C	i	i	i	3.14	i	-12.3
C=CCn1c(=O)c(C(=O)NCc2ccc(Cl)cc2)c(O)c2ccccc21	i	7*	i	-0.97	i	-9.3
COC(=O)C(CC(C)C)NC(=O)CSc1nc(-c2ccccc2)c(C#N)c(=O)[nH]1 (configuration not stated)	i	i	i	-0.31	i	5.3*
C=C[C@H](Cc1ccccc1)N(Cc1ccccc1)S(=O)(=O)N(Cc1ccccc1)[C@H](C=C)Cc1ccccc1	i	nt	nt	nt	nt	nt
COc1ccc(CCN(C)C(=S)Nc2ccc(SC(F)F)cc2)cc1OC	i	i	i	-2.11	i	1.2
O=C(Oc1ccccc1Cl)C1CCN(C(=O)c2ccc(F)cc2)CC1	i	i	i	-0.3	i	-13.8
COc1cccc(NC(=O)C(C)SCc2ccccc2)c1 (configuration not stated)	i	i	i	0.21	i	-8.6
Cc1cc(C(=O)COc2cc(F)ccc2[N+](=O)[O-])c(C)n1C1CC1	i	i	i	-2.5	i	34.2*
CCc1c(C)nc2cc(-c3ccc(OC)c(OC)c3)nn2c1NCC1CC1	i	i	i	0.82	-6.68*	-28.1
O=C(NCCCN1CCc2ccccc2C1)Nc1ccc(Cl)cc1	i	i	i	-4.69*	i	-18.7
C=CCOc1c(Br)cc(/C=N/O)cc1OCC	i	i	i	-6.02*	i	-6.2
COc1ccc(CC(=O)Nc2ccccc2N2CCCC2)cc1	i	i	i	-6.33*	i	-9.9
Cc1ccc2oc(-c3cccc(NC(=S)NC(=O)c4cccs4)c3)nc2c1	i	i	i	0.68	i	-5.7
O=C(O)CC1(CC(=O)Nc2nccs2)CCCCC1	i	nt	nt	nt	nt	nt
CC(=O)/C=C/c1ccc2ccccc2n1	i	i	i	-4.79*	i	-15.2
COC(=O)c1ccccc1S(=O)(=O)N1CCn2cccc2C1C (configuration not stated)	i	i	i	-0.78	i	35.3*
Cc1ccc(NC(=O)C(C)OC(=O)/C=C/c2ccccc2)cc1 (configuration not stated)	i	i	i	-0.1	i	-9.7
Cc1cc(C)n(-c2nc3sc4c(c3c(=O)[nH]2)CCCC4)n1	nt	i	13*	0.81	i	-5.4
Cc1sc(NC(=S)NC(=O)C2CCCCC2)c(C(N)=O)c1C	i	i	i	-1.52	i	-4.2
CCOc1ccc(S(=O)(=O)N2CCC(C(=O)OC(C)C(=O)N3CCOCC3)CC2)cc1 (configuration not stated)	i	i	i	0.23	i	-8.6
CC(C)CNS(=O)(=O)c1ccc(S(=O)(=O)N2CCN(CCC#N)CC2)cc1	i	i	i	0.19	i	-8.0
CCOC(=O)COc1c(Br)cc(/C=C2\SC(=O)N(CC(=O)N3CCCC3)C2=O)cc1OC	i	i	i	0.66	i	-6.4
CCOC(=O)c1c(-c2ccccc2)oc2ccc(O)c(CN3CCN(C)CC3)c12	i	i	i	-9.27*	i	-7.5
COc1ccccc1CC(=O)N1CCN(C(=O)c2ccco2)CC1	i	i	i	0.17	i	-9.3
CC(N=c1ccccn1C(=O)Nc1cccc(C(F)(F)F)c1)c1ccco1 (configuration not stated)	i	9*	i	0.49	i	-5.7
SMILES	KCNK3 inh	KCNQ1 inh	KCNQ1 pot	Kir21 block	KCNK9 block	hERG protect
CCOC(=O)CS(=O)(=O)c1nc(-c2ccccc2)cc(C(F)(F)F)n1	i	i	i	-7.09*	i	-15.4
O=C(O)C1C=Cc2ccccc2N1C(=O)c1ccccc1 (configuration not stated) (tested in a mixture with another compound)	i	nt	nt	nt	nt	nt
Cc1ccc(C(O)P(=O)(OCc2ccccc2)c2ccc(N(C)C)cc2)cc1 (configuration not stated)	i	i	i	-0.13	i	-6.4
S=c1[nH]c2cc(-c3ccccc3)ccc2o1	i	i	63*	1.71	i	44.7*
COc1cc2c(cc1NC(=S)Nc1cccc(C(F)(F)F)c1)oc1ccccc12	i	7*	i	1.16	i	-21.4
COC(=O)c1ccc(Cl)c(NC(=O)CN(c2ccc3c(c2)OCO3)S(C)(=O)=O)c1	i	i	i	1.36	i	-5.5
CCCCn1nc2cc(C(=O)NCc3ccc(C(F)(F)F)cc3C(F)(F)F)ccc2c1OCC	i	6*	i	0.22	i	-8.0
Cc1ccc(S(=O)(=O)N(Cc2n[nH]c(=S)n2-c2ccccc2)c2ccccc2)cc1	i	i	i	-0.4	i	-15.4
CCc1nc(Nc2ccc3c(c2)OCCO3)c2oc3ccccc3c2n1	i	i	i	-1.17	-7.57*	-26.2
CN(C)CCCN1c2ccccc2Sc2ccc(C(F)(F)F)cc21	i	i	i	-5.13*	i	-14.5
CCN(CC)C(=O)[C@H]1CC(CC(=O)NCc2ccco2)C(=O)N2CCc3c([nH]c4ccc(OC)cc34)[C@]12C (some centres not stated)	i	nt	nt	nt	nt	nt
COc1ccc(Cl)cc1NC(=O)C1(c2cccs2)CCOCC1	i	i	i	-0.58	i	-15.7
CN(C(=O)C(Cl)Cl)c1ccc(OC(=O)c2ccco2)cc1	i	i	i	-4.69*	i	-3.9
CCOC(=O)C1C(=O)C=C(c2cccs2)CC1c1ccccc1 (configuration not stated)	i	i	i	-0.59	i	-8.6
COc1ccc(-c2csc(NC(=S)NC(=O)c3cccs3)n2)cc1OC	i	i	11*	1.18	-7.9*	-0.1
COc1ccc(NC(=O)CN2C(=O)S/C(=C/c3cccn3-c3ccc(C(=O)O)cc3)C2=O)cc1	i	i	i	0.08	i	15.7*
COc1ccc(OC)c(Cc2nnc(CCC(=O)NCc3ccc(C)s3)o2)c1	i	i	i	-0.13	i	-10.2
C1CCC(C(CC2CCCCN2)C2CCCCC2)CC1 (configuration not stated)	i	7*	i	-7.52*	i	-19.1
COc1ccc(NC(=S)N(Cc2cccnc2)Cc2ccco2)cc1	i	i	i	0.9	i	-16.9
